SMILES strings stand for the structures.

Data on 18 compounds can be found in ChEMBL document CHEMBL1135776, “Benzo- and cyclohexanomazindol analogues as potential inhibitors of the cocaine binding site at the dopamine transporter” (J Med Chem, 2002).

Assay [1] relates to HEK293. The experiment in a line: Ability to block the uptake of [3H]- 5- HT(serotonin) in HEK-hSERT cells. It counts as functional, cell-based. As to conditions: Homo sapiens.
A short description of assay [2]: Discrimination ratio against NET as ratio of IC50 to that of Ki uptake to NET. In kind it is functional. The method in brief: (§1)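 Ratio of uptake IC50 in transporter-expressing HEK293 cells to [125I]RTI-55 binding Ki at the same human transporter (DAT, SERT or NET). Both were measured in this work: uptake with 20 nM [3H]amine for 10 min at 25 °C, binding for 90 min at 25 °C.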

The target of assay [3] is T1, Sodium-dependent dopamine transporter (Homo sapiens, UniProt Q01959). Nature of the assay: Inhibition of [125I]- RTI -55 binding at the Dopamine transporter sites on HEK-hDAT cells. It counts as cell-based. An outline of the steps:
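Membranes from HEK293 cells expressing hDAT, hSERT or hNET (about 10–15 μg protein) preincubated 10 min with compound in Krebs-HEPES pH 7.4 containing pargyline, tropolone and ascorbate. Duplicates, two or three experiments; IC50 converted to Ki by Cheng-Prusoff.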

The nature of assay [4]: Discrimination ratio against DAT as ratio of IC50 to that of Ki uptake to DAT. In kind it is functional. An outline of the steps: as §1
The target of assay [5] is Monoamine transporters; serotonin & dopamine (Homo sapiens) (UniProt P31645+Q01959). The experiment in a line: Selectivity ratio as ratio of IC50 value against SERT to that of DAT. In kind it is protein assay.
Assay [6] relates to HEK hDAT. The experiment in a line: Ratio of the IC50 against DAT in HEK hDAT cells to that of rat striatal membranes. It counts as cell membranes. As to conditions: Membrane.
Assay [7] deals with Monoamine transporters; Norepinephrine & dopamine (Homo sapiens) (UniProt Q01959+P23975). The experiment in a line: Selectivity ratio as ratio of IC50 value against NET to that of DAT. It counts as protein assay.
For assay [8], the target named is T2, Sodium-dependent noradrenaline transporter (Homo sapiens, UniProt P23975). Nature of the assay: Inhibition of [125I]- RTI -55 binding at the Norepinephrine transporter sites on HEK-hNET cells. It counts as cell-based. An outline of the steps: (§2)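 Membranes from HEK293 cells expressing hDAT, hSERT or hNET (about 10–15 μg protein) preincubated 10 min with compound in Krebs-HEPES pH 7.4 containing pargyline, tropolone and ascorbate. Then [125I]RTI-55 (40–80 pM final) added, 90 min at 25 °C, filtration. […] Duplicates, two or three experiments; IC50 converted to Ki by Cheng-Prusoff.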

Assay [9] concerns the target Sodium-dependent serotonin transporter (Homo sapiens, UniProt P31645). Nature of the assay: Inhibition of [125I]- RTI -55 binding at the Serotonin transporter sites on HEK-hSERT cells. In kind it is cell-based. The method in brief:
as §2

Assay [10] deals with Sodium-dependent dopamine transporter (Rattus norvegicus, UniProt P23977). The experiment in a line: Ability to displace [3H]WIN-35428 from dopamine transporter on rat striatal membrane. An outline of the steps:
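Rat (male Sprague–Dawley, 200–225 g) striatal membranes in modified Krebs-HEPES pH 7.4; 2.5 mg tissue (wet weight) per tube with 1.5 nM [3H]WIN 35,428. Membranes preincubated 5 min with test compound, then incubated 60 min on ice. Nonspecific binding defined with 0.1 mM cocaine. Filtration over BSA-soaked GF/B filters, scintillation counting; triplicate samples.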

Assay [11] deals with HEK293. Nature of the assay: Ability to block the uptake of [3H]NE (norepinephrine) in HEK-hNET cells. It counts as functional, cell-based. As to conditions: Homo sapiens.
Assay [12] is described as follows: Ratio of the IC50 against DAT in rat striatal membranes to that of guinea pig striatal membranes. It counts as cell membranes. The settings on record: Membrane.
Assay [13] concerns the target T1, Sodium-dependent dopamine transporter. The experiment in a line: (§3) Ratio of the IC50 value of Mazindol to that in guinea pig was determined. In kind it is functional. The settings on record: Cavia porcellus; target entry is the homologue from another species.
The subject of assay [14] is HEK293. The experiment in a line: Ability to block the uptake of [3H]- DA(dopamine) in HEK-hDAT cells. It counts as functional, cell-based. As to conditions: Homo sapiens.
The subject of assay [15] is HEK hDAT. The experiment in a line: Ratio of the IC50 against DAT in HEK hDAT cells to that of guinea pig striatal membranes. In kind it is cell-based.
The nature of assay [16]: Discrimination ratio against SERT as ratio of IC50 to that of Ki uptake to SERT. It counts as functional. The method in brief:
as §1

A short description of assay [17]: as §3. In kind it is functional.
Assay [18] has as its target T2, Sodium-dependent noradrenaline transporter. Nature of the assay: Displacement of [125I]RTI-55 from human Norepinephrine transporter expressed in HEK cells. In kind it is cell-based, HEK293. An outline of the steps: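 Membranes from HEK293 cells expressing hNET, about 10–15 μg protein per tube. Compounds diluted from 10 mM DMSO stock, preincubated 10 min, then 40–80 pM [125I]RTI-55 added, 90 min at 25 °C in Krebs-HEPES pH 7.4. […] GF/C filtration; two or three experiments in duplicate; IC50 converted to Ki by Cheng-Prusoff.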
For orientation: Loss of bound radioactivity is the signal in a displacement assay; it reports binding, not function.

Monoamine transporters; serotonin & dopamine (Homo sapiens), sequence (P31645 whole entry, looked up): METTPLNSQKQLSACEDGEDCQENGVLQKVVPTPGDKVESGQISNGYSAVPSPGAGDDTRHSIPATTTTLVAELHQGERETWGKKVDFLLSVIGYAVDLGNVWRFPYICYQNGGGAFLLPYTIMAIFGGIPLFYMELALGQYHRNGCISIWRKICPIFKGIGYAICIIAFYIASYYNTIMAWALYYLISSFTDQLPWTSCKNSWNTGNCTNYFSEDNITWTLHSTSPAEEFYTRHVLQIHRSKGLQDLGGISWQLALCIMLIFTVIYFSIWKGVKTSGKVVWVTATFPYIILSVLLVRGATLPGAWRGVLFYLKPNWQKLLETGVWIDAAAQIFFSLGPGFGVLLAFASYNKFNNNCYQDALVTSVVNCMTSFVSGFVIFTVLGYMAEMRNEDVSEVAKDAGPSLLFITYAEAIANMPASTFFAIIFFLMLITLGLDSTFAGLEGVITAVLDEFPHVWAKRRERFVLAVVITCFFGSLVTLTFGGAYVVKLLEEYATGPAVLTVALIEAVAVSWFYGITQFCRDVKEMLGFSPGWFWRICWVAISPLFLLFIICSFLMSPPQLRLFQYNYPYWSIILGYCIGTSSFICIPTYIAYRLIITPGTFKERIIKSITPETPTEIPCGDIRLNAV
Monoamine transporters; serotonin & dopamine (Homo sapiens), sequence (Q01959 whole entry, looked up): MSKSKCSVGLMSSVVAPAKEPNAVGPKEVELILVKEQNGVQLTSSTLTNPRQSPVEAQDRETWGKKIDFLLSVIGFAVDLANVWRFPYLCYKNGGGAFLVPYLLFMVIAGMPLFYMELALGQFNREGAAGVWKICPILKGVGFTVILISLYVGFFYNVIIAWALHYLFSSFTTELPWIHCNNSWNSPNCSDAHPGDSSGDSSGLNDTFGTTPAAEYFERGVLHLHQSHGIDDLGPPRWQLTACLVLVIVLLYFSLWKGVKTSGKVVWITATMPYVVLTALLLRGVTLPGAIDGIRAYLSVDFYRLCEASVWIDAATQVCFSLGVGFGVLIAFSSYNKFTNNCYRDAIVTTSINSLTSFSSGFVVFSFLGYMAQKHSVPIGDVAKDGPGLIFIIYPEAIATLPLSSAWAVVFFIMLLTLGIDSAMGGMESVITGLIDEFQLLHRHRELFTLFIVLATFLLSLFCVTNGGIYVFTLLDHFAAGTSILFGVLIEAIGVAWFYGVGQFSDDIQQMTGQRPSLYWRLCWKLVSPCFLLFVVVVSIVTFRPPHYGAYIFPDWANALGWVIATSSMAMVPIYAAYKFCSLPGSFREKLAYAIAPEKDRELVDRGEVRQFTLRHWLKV
Sodium-dependent serotonin transporter, sequence (P31645 whole entry): as the sequence (P31645 whole entry, looked up) above
T1 sequence (Q01959 whole entry): as the sequence (Q01959 whole entry, looked up) above
Monoamine transporters; Norepinephrine & dopamine (Homo sapiens), sequence (P23975 whole entry, looked up): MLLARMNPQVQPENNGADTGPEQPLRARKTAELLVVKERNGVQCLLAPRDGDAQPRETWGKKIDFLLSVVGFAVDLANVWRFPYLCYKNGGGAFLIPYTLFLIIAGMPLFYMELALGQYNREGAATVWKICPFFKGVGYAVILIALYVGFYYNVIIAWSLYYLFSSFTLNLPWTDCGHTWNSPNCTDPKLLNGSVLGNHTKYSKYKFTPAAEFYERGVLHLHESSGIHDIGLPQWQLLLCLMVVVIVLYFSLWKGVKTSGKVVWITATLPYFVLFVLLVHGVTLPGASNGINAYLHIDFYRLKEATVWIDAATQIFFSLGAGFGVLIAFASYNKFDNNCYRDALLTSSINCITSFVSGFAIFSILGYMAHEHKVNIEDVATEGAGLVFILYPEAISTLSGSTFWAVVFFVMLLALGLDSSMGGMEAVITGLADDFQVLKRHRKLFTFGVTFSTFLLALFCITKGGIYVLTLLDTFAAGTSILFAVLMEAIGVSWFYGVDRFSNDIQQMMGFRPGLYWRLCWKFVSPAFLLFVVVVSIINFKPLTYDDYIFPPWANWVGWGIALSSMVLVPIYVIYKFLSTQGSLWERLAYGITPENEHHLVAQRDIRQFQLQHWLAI
Monoamine transporters; Norepinephrine & dopamine (Homo sapiens), sequence (Q01959 whole entry, looked up): as the sequence (Q01959 whole entry, looked up) above
T2 sequence (P23975 whole entry): as the sequence (P23975 whole entry, looked up) above
Sodium-dependent dopamine transporter (Rattus norvegicus, UniProt P23977), sequence (P23977 whole entry): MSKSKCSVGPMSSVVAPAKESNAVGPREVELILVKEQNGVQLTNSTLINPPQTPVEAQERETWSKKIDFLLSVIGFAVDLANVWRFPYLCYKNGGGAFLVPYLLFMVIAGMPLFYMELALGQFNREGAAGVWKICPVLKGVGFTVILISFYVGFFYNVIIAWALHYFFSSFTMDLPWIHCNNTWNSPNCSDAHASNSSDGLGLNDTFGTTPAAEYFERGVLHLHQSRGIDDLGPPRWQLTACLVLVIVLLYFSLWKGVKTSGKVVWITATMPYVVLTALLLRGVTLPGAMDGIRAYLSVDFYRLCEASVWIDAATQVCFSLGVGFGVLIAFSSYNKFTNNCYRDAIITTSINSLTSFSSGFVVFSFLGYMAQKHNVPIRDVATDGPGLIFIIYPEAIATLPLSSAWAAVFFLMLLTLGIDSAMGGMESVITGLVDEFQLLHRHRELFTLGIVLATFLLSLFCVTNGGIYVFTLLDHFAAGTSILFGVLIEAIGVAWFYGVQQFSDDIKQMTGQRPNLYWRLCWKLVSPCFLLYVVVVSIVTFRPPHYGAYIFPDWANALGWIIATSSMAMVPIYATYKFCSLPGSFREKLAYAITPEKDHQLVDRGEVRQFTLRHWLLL

Usually IC50 stands for the concentration that gives 50% inhibition. For orientation: Ki means the dissociation constant of the complex between target and ligand, obtained from inhibition or displacement. Consider `OC1(c2ccc(Cl)cc2)c2ccccc2C2=N[C@H]3CCCC[C@@H]3N21` (stereo partly drawn), for which the IC50 was greater than 10000 nM in assay [1], 34.2 nM in assay [10], 323 nM in assay [11] and 63 nM in [14]. Also, the Ratio in assay [2] was 0.5; in assay [4], 0.4; in [5], 3.9; in assay [6], 4.4; in [7], 4.1; in [12], 12.7. For the same compound, the results for the Ratio in assay [13], in assay [15] and in assay [16] were 15.8, 56.3 and greater than 17, respectively. Besides, the Ki in [3] was 152 nM; in [8], 690 nM; in [9] it was 600 nM.
For the compound `OC1(c2ccc(Cl)cc2)c2c(c3ccccc3c3ccccc23)C2=NCCN21` (stereo not drawn), the Ratio in [17] was less than 0.02.
Take `OC1(c2ccc3c(c2)CCCC3)c2ccccc2C2=NCCN21` (stereo not drawn): the Ratio in assay [13] is less than 0.02.
On the same count and under the same terms, with `OC1(c2ccc(Cl)cc2)c2ccccc2-c2nc3ccccc3n21` (stereo not drawn) the figure was less than 0.02.
`OC1(c2ccc(Cl)cc2)c2ccccc2C2=NCCN21` (stereo not drawn) [MAZINDOL]: the IC50 in assay [1] is 94 nM; in assay [11], 4.9 nM. The Ki was 18 nM in assay [8] and 50 nM in assay [9].
As for `OC1(c2ccc(Cl)cc2)c2ccccc2C2=N[C@@H]3CCCC[C@@H]3N21` (stereo partly drawn), the Ratio in assay [13] is 5.1.
Take `OC1(c2ccc3ccccc3c2)c2ccc3ccccc3c2C2=NCCN21` (stereo not drawn): the figures for the IC50 in assay [1], in assay [11] and in assay [14] were 370 nM, 38 nM and 880 nM, respectively. Further, the Ratio is 7 in assay [2]; 311 in assay [4]; 3.9 in assay [5]; 0.07 in assay [6]; 1.9 in [7]; 11.6 in assay [12]. For the same compound, the Ratio in assay [13] came out at 13; in [15] it was 0.9; in [16], 34. Besides, the Ki came to 2.83 nM in [3], 5.2 nM in assay [8] and 11 nM in assay [9].
As to `OC1(c2ccc(Cl)cc2)c2ccccc2C2=NCCCN21` (stereo not drawn), the IC50 in assay [1] came to 53 nM; in assay [11] it was 4.9 nM; in assay [14] it was 3.7 nM. Further, the Ratio in [2] worked out at 0.3; in assay [4] it was 2.2; in assay [5], 22.9; in assay [7], 10.7; in assay [13], 10.1; in assay [16], 1.4. The Ki in assay [3] was found to be 1.7 nM; in assay [18], 18.2 nM; in assay [9], 39 nM.
Turning to `OC1(c2cccc3ccccc23)c2ccccc2C2=NCCN21` (stereo not drawn), the Ratio in [13] worked out at 0.02.
As to `OC1(c2ccc(Cl)cc2)c2c(ccc3ccccc23)C2=NCCN21` (stereo not drawn), the Ratio in [13] stood at 0.2.
Turning to `OC1(c2ccc(Cl)cc2)c2ccc3ccccc3c2C2=N[C@H]3CCCC[C@@H]3N21` (mixture of isomers), in assay [13], the Ratio is less than 0.02.
`OC1(c2ccc(Cl)cc2)c2ccccc2C2=Nc3ccccc3CN21` (stereo not drawn): the Ratio in [13] is less than 0.02.
For the compound `OC1(c2ccc(Cl)cc2)c2ccc3ccccc3c2C2=NCCCN21` (stereo not drawn), the figures for the 50% inhibitory concentration (IC50) in assay [1], in assay [11] and in assay [14] were 700 nM, 53 nM and 366 nM, respectively. In addition, the Ratio in assay [2] was determined as 10; in [4] it was 182; in assay [5] it was 2.8; in assay [6] it was 0.05; in assay [7] it was 2.6; in assay [12], 17.8. The Ratio in [13] came out at 20.3; in assay [15], 1; in assay [16] it was 127. Further, the Ki in assay [3] came to 2.01 nM; in [8] it was 5.3 nM; in assay [9] it was 5.5 nM.
Take `OC1(c2ccc3ccccc3c2)c2c(c3ccccc3c3ccccc23)C2=NCCN21` (stereo not drawn): in assay [17], the Ratio is reported as less than 0.02.
Take `OC1(c2ccc(Cl)cc2)c2ccc3ccccc3c2C2=NCCN21` (stereo not drawn): the concentration for half-maximal inhibition (IC50) is 3210 nM in assay [1], 13 nM in [11] and 85 nM in assay [14]. Besides, the Ratio in assay [2] was 0.4; in assay [4], 3.2; in assay [5], 8.2; in [6] it was 1.7; in assay [7] it was 1.2; in assay [12] it was 1.5. The values for the Ratio in [13], in assay [15] and in assay [16] were 4, 2.6 and 14.3, respectively. For the same compound, the results for the inhibitory constant (Ki) in assay [3], in [8] and in [9] were 27.2 nM, 33.4 nM and 224 nM, respectively.
As for `OC1(c2ccc(Cl)cc2)c2ccccc2C2=NCc3ccccc3CN21` (stereo not drawn), the Ratio in assay [13] is less than 0.02.
As to `OC1(c2ccc3ccccc3c2)c2ccccc2C2=NCCN21` (stereo not drawn), the IC50 turned out to be 1.8 nM in assay [1], 4.5 nM in [11] and 66 nM in assay [14]. In addition, the Ratio in assay [2] is 0.4; in assay [4], 1.5; in assay [5], 0.05; in [6] it was 1.9; in assay [7], 0.24; in [12] it was 5.7. In addition, the Ratio came out at 10.4 in assay [13], 11 in assay [15] and 0.8 in assay [16]. Besides, the Ki in [3] was 45 nM; in assay [8], 11 nM; in assay [9], 2.3 nM.
For the compound `OC1(c2ccc(Cl)cc2)c2cc3ccccc3cc2C2=NCCN21` (stereo not drawn), the Ratio in assay [13] is 1.3.
